Reference: ChEMBL document CHEMBL2203116, “Synthesis and evaluation of novel carbon-11 labeled oxopurine analogues for positron emission tomography imaging of translocator protein (18 kDa) in peripheral organs” (J Med Chem, 2011)

Key:
Heart [1] = experiment: Drug uptake in Sprague-Dawley rat heart at 0.13 nmol, iv after 2 mins by PET scanning; type: ADME, organism-based; details: in vivo
In short: (§1)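 Isoflurane-anesthetized male Sprague-Dawley rats lay prone and received an iv bolus of [11C]radioligand in 200 μL. 3D list-mode emission scans ran 30 min from injection. Regions of interest were drawn on the organs and cardiac blood pool. Uptake was decay-corrected to injection time and expressed as SUV (normalized to injected radioactivity and body weight). Values are mean of n = 4.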

Liver [2] = experiment: Drug uptake in Sprague-Dawley rat liver at 0.13 nmol, iv pretreated with unlabeled AC-5216 measured after 27.5 mins by PET scanning relative to control; type: ADME, organism-based; details: in vivo
In short: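 Male Sprague-Dawley rats, 6-8 weeks, isoflurane-anesthetized. A blocking TSPO ligand (1.0 mg/kg, in 300 μL saline with 10% ethanol and 5% polysorbate 80) was injected 1 min before iv radioligand (16-18 MBq/200 μL). Liver ROI as decay-corrected SUV (injected activity, body weight), 27.5-min value versus controls; n = 4.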

Lung [3] = experiment: Drug uptake in Sprague-Dawley rat lung at 0.13 nmol, iv pretreated with unlabeled AC-5216 by PET scanning; type: ADME, organism-based; details: in vivo
In short: (§2)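 Male Sprague-Dawley rats (6–8 weeks old), isoflurane-anesthetized, prone. ROIs on lung, heart, kidney, liver, small intestine and cardiac blood pool. Uptake decay-corrected to injection time and expressed as SUV (body-weight normalized). n = 4, mean ± SD.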

Heart [4] = experiment: Drug uptake in Sprague-Dawley rat heart at 0.13 nmol, iv pretreated with unlabeled AC-5216 by PET scanning; type: ADME, organism-based; details: in vivo
In short: (§3)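 Isoflurane-anesthetized Sprague-Dawley rats underwent 30-min PET after iv [11C]radioligand, with unlabeled blocker given iv 1 min before tracer. Blockers were (R)-PK11195 at 3.0 mg/kg or AC-5216 at 1.0 mg/kg in 300 μL saline with 10% ethanol and 5% polysorbate 80. Regional uptake was decay-corrected SUV (n = 4).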

Lung [5] = experiment: Drug uptake in Sprague-Dawley rat lung at 0.13 nmol, iv pretreated with unlabeled (R)-PK11195 by PET scanning; type: ADME, organism-based; details: in vivo; in short: as §2
Blood [6] = experiment: Drug uptake in Sprague-Dawley rat cardiac blood pool at 0.13 nmol, iv after 2 mins by PET scanning; type: ADME, organism-based; details: in vivo; in short: as §1
Heart [7] = experiment: Drug uptake in Sprague-Dawley rat heart at 0.13 nmol, iv up to 30 mins by PET scanning; type: ADME, organism-based; details: in vivo, 0.5 h; in short: as §1
Liver [8] = experiment: Drug uptake in Sprague-Dawley rat liver at 0.13 nmol, iv after 27.5 mins by PET scanning; type: ADME, organism-based; details: in vivo; in short: as §2
Blood [9] = experiment: Drug uptake in Sprague-Dawley rat cardiac blood pool at 0.13 nmol, iv after 27.5 mins by PET scanning; type: ADME, organism-based; details: in vivo; in short: as §1
Heart [10] = experiment: Drug uptake in Sprague-Dawley rat heart at 0.13 nmol, iv after 27.5 mins by PET scanning; type: ADME, organism-based; details: in vivo; in short: as §1
Lung [11] = experiment: Drug uptake in Sprague-Dawley rat lung at 0.13 nmol, iv up to 30 mins by PET scanning; type: ADME, organism-based; details: in vivo, 0.5 h; in short: as §2
Kidney [12] = experiment: Drug uptake in Sprague-Dawley rat kidney at 0.13 nmol, iv pretreated with unlabeled (R)-PK11195 by PET scanning; type: ADME, organism-based; details: in vivo; in short: as §3
Intestine = experiment: Drug uptake in Sprague-Dawley rat small intestine at 0.13 nmol, iv up to 30 mins by PET scanning; type: ADME, organism-based; details: in vivo, 0.5 h; in short: as §2
Blood [13] = experiment: Drug uptake in Sprague-Dawley rat cardiac blood pool at 0.13 nmol, iv up to 30 mins by PET scanning; type: ADME, organism-based; details: in vivo, 0.5 h; in short: as §1
Heart [14] = experiment: Drug uptake in Sprague-Dawley rat heart at 0.13 nmol, iv pretreated with unlabeled (R)-PK11195 by PET scanning; type: ADME, organism-based; details: in vivo; in short: as §3
Liver [15] = experiment: Drug uptake in Sprague-Dawley rat liver at 0.13 nmol, iv pretreated with unlabeled (R)-PK11195 measured after 27.5 mins by PET scanning relative to control; type: ADME, organism-based; details: in vivo
In short: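 Male Sprague-Dawley rats, 6-8 weeks old, under isoflurane, prone. An unlabeled TSPO blocking ligand (3.0 mg/kg) was injected 1 min before the iv radioligand (16-18 MBq/200 μL). A liver ROI was decay-corrected and expressed as SUV normalized to injected activity and body weight. The 27.5-min value was compared with unblocked controls; n = 4.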

Kidney [16] = experiment: Drug uptake in Sprague-Dawley rat kidney at 0.13 nmol, iv after 27.5 mins by PET scanning; type: ADME, organism-based; details: in vivo; in short: as §1
Lung [17] = experiment: Drug uptake in Sprague-Dawley rat lung at 0.13 nmol, iv after 27.5 mins by PET scanning; type: ADME, organism-based; details: in vivo; in short: as §2
Liver [18] = experiment: Drug uptake in Sprague-Dawley rat liver at 0.13 nmol, iv after 2 mins by PET scanning; type: ADME, organism-based; details: in vivo; in short: as §2
Liver [19] = experiment: Drug uptake in Sprague-Dawley rat liver at 0.13 nmol, iv up to 30 mins by PET scanning; type: ADME, organism-based; details: in vivo, 0.5 h; in short: as §2
Kidney [20] = experiment: Drug uptake in Sprague-Dawley rat kidney at 0.13 nmol, iv up to 30 mins by PET scanning; type: ADME, organism-based; details: in vivo, 0.5 h; in short: as §2
Kidney [21] = experiment: Drug uptake in Sprague-Dawley rat kidney at 0.13 nmol, iv pretreated with unlabeled AC-5216 by PET scanning; type: ADME, organism-based; details: in vivo; in short: as §2
Kidney [22] = experiment: Drug uptake in Sprague-Dawley rat kidney at 0.13 nmol, iv after 2 mins by PET scanning; type: ADME, organism-based; details: in vivo; in short: as §1
Lung [23] = experiment: Drug uptake in Sprague-Dawley rat lung at 0.13 nmol, iv after 2 mins by PET scanning; type: ADME, organism-based; details: in vivo; in short: as §2
Translocator protein = Translocator protein (Rattus norvegicus, UniProt P16257); experiment: Displacement of [11C]-PK-11195 from TPSO in Sprague-Dawley rat brain homogenate after 30 mins by gamma counting; type: tissue-based
Sequence of Translocator protein (P16257 whole entry, looked up): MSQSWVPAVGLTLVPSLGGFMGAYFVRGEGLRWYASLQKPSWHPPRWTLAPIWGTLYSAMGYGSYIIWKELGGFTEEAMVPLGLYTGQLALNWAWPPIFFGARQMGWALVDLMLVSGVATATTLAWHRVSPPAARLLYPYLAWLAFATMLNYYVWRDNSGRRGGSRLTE

[24] = Lipophilicity, log D of the compound in octanol-phosphate buffer at pH 7.4 by shake flask method; type: physicochemical
In short: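 Radioligand (~200000 cpm) shaken with n-octanol (3.0 g) and 0.1 M sodium phosphate buffer pH 7.4 (3.0 g). Vortexed 3 min at room temperature, centrifuged 3500 rpm for 5 min. Phases weighed and counted; organic layer repartitioned until consistent. LogD = log of the cpm/g octanol to cpm/g buffer ratio. Triplicate.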

In the case of `CN(Cc1cccnc1)C(=O)Cn1c(=O)n([11CH3])c2cnc(-c3ccccc3)nc21`, the SUV (Heart [1]) is reported as 4.6, the “fold change (FC)” value (Liver [2]) is reported as 1.5 and the Drug uptake (Lung [3]) is reported as “Not Active”. The Drug uptake (Heart [4]) was “Not Active”, the Drug uptake (Lung [5]) was “Not Active” and the SUV (Blood [6]) was 3. The Drug uptake (Heart [7]) was “Active”, the SUV (Liver [8]) was 0.5 and the SUV (Blood [9]) was 0.4. For the same compound, the SUV (Heart [10]) was 0.9, the Drug uptake (Lung [11]) was “Active” and the Drug uptake (Kidney [12]) was “Not Active”. The Drug uptake (Intestine) was “Active”, the Drug uptake (Blood [13]) was “Active” and the Drug uptake (Heart [14]) was “Not Active”. For the same compound, the “fold change (FC)” value (Liver [15]) was 1.5, the SUV (Kidney [16]) was 1 and the SUV (Lung [17]) was 0.5. For the same compound, the SUV (Liver [18]) was 1.6, the Drug uptake (Liver [19]) was “Active” and the Drug uptake (Kidney [20]) was “Active”. For the same compound, the Drug uptake (Kidney [21]) was “Not Active”, the SUV (Kidney [22]) was 3.3 and the SUV (Lung [23]) was 3.4.
`CCN(Cc1ccccc1)C(=O)Cn1c(=O)n(C)c2cnc(-c3ccccc3)nc21` showed a Ki (Translocator protein) of 0.6 nM and a logD [24] of 3.48.
In the case of `CC[C@@H](C)N(C)C(=O)c1cc2ccccc2c(-c2ccccc2Cl)n1` [(R)PK-11195], the logD [24] is reported as 3.74.
